Source: paper PMC5522751 (Bioorganic & medicinal chemistry, 2017)

Assays:
[1] = biological target: human 20S proteasome trypsin-like (T-L, β2) site (Homo sapiens, UniProt P49720+Q99436); assay: Fluorogenic assay for 20S human proteasome inhibition, trypsin-like site; type: biochemical
[2] = biological target: human 20S proteasome caspase-like (C-L, β1) site (Homo sapiens, UniProt P28072+Q99436); assay: Fluorogenic assay for 20S human proteasome inhibition, caspase-like site; type: biochemical
human FAS-TE = human FAS-TE (Homo sapiens, UniProt P49327); assay: Fluorogenic assay for human FAS-TE inhibition; type: biochemical; settings: for reduction (drop) of FAS-TE activity: compared to 21
Chain of human FAS-TE (P49327 2207-2511 limits assumed): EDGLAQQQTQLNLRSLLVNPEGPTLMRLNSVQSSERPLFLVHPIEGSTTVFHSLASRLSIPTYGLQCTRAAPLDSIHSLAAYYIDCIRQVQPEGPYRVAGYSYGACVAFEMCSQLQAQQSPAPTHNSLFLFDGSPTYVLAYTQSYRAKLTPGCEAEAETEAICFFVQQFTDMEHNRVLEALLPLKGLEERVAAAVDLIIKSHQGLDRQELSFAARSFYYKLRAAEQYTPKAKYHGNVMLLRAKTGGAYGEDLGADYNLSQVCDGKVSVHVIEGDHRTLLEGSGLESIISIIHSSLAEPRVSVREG

[3] = biological target: ChT-L (proteasome beta-5, PSB-5) (Homo sapiens, UniProt P20618+P28074); assay: Activity-based in situ competitive labelling against ABPP probe 28, ChT-L; type: cell-based; settings: MCF-7 cells, 30 min preincubation with inhibitor, then 10 µM probe 28 for 30 min
FAS = FAS (Homo sapiens, UniProt P49327); assay: Activity-based in situ competitive labelling against ABPP probe 28, FAS band; type: cell-based; settings: MCF-7 cells, 30 min preincubation with inhibitor, then 10 µM probe 28 for 30 min
Chain of FAS (P49327 whole entry): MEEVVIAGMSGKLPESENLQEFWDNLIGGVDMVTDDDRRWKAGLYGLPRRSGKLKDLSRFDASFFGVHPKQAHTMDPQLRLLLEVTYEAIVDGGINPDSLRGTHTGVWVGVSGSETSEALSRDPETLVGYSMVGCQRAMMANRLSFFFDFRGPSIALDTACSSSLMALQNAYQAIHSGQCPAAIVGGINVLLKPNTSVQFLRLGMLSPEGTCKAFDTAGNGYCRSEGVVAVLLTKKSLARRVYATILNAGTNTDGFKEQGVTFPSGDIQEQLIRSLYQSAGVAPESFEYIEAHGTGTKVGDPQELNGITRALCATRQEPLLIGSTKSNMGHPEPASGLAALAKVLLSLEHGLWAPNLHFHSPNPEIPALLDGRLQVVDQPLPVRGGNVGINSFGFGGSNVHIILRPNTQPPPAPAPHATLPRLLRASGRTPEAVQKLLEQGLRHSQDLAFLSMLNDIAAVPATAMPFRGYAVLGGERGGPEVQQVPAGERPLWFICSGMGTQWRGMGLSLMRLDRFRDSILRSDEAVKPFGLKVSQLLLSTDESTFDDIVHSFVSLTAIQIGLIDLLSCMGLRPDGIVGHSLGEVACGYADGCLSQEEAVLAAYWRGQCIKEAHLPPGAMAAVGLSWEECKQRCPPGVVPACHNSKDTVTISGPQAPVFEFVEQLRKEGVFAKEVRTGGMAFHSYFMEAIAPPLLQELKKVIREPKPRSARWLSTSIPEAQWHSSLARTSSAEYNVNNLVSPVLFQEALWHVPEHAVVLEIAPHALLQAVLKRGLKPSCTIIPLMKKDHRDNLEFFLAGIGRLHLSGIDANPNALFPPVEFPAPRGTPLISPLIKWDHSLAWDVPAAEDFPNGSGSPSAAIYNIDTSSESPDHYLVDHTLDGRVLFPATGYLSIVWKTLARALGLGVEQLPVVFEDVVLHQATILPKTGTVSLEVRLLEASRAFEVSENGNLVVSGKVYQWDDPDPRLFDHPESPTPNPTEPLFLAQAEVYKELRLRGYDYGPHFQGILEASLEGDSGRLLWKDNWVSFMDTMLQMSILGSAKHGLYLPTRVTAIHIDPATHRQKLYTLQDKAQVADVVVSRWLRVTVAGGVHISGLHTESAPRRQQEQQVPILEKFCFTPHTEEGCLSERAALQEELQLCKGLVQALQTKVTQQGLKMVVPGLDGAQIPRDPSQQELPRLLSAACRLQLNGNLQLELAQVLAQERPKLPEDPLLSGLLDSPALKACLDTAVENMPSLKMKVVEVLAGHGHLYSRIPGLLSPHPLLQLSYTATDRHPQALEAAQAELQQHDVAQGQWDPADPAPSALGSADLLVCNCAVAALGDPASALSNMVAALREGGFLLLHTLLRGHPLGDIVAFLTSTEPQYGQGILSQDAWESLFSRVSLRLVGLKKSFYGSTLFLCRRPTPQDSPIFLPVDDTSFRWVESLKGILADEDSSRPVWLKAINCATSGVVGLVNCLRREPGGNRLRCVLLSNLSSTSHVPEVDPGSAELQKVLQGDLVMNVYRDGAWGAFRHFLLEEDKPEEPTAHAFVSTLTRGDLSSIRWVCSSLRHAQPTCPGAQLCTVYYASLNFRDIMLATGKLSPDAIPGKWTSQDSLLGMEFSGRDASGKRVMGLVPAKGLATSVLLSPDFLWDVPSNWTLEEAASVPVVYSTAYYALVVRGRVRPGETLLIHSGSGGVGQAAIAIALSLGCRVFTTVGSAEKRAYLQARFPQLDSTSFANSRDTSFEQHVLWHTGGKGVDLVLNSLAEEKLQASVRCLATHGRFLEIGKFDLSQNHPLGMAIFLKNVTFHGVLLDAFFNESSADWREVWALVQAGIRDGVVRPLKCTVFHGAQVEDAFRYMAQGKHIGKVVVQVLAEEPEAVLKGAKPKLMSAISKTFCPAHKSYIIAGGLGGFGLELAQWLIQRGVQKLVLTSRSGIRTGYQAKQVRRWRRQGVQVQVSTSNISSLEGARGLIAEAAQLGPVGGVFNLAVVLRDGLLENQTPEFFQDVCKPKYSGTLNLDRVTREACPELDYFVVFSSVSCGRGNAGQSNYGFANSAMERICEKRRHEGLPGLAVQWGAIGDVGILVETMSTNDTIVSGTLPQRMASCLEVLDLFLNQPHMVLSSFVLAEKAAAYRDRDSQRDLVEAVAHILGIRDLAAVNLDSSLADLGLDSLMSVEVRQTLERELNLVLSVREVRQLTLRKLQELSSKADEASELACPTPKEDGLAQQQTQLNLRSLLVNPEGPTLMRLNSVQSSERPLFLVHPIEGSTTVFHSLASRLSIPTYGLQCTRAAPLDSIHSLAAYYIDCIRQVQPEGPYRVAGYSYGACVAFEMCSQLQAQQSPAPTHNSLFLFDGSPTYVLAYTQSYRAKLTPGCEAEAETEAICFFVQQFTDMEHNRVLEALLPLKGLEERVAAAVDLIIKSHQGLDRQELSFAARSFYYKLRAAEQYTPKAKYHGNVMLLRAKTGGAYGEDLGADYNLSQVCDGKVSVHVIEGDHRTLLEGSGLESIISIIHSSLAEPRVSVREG
How it was run: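 Cells at 80–90% confluency were washed and given serum-free medium with test compound (10–100 µM; 1, 2.5, 5, 10-fold excess over probe) or DMSO, 30 min at 37 °C, 5% CO2. Alkyne probe was added (10 µM final) for 30 min. Soluble lysate (1% NP-40/1% deoxycholate, ~1.0 mg/mL) was clicked to TAMRA-N3 (100 µM; 1 mM CuSO4, 1 mM TCEP, 100 µM TBTA) for 1–1.5 h, RT, dark. Read-out: 10% SDS-PAGE, in-gel fluorescence.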

[4] = biological target: human 20S proteasome chymotrypsin-like (ChT-L, β5) site (Homo sapiens, UniProt P20618+P28074); assay: Fluorogenic assay for 20S human proteasome inhibition, chymotrypsin-like site; type: biochemical; settings: compared to the diastereomeric β-lactone 21

IC50 [1] [µM]	IC50 [2] [µM]	Structure (SMILES)	other results
> 100	> 100	C#Cc1ccc(COC(=O)[C@H](C)NC(=O)[C@H](CCCCNC(=O)[C@@H]2OC(=O)[C@H]2CCCCCC)NC(=O)OCc2ccccc2)cc1 [compound 28]	reduction (drop) of FAS-TE activity (human FAS-TE): ~ 2.5 fold
> 100	> 100	CCCCCC[C@@H]1C(=O)O[C@H]1C(=O)NCCCC[C@H](NC(=O)OCc1ccccc1)C(=O)N[C@@H](C)C(=O)OCc1ccccc1 [compound 21]	excess of inhibitor over probe 28 that resulted in ChT-L signal reduction [3]: 2.5 fold; potency against FAS-TE compared to orlistat (human FAS-TE; ratio of IC50 values, more potent than orlistat): 3 X; excess of inhibitor over probe 28 that resulted in FAS signal reduction (FAS): 10 fold
> 100		CCCCCC[C@@H]1C(=O)O[C@H]1C(=O)NCCCC[C@H](NC(=O)[C@H](C)NC(=O)OCc1ccccc1)C(=O)OCc1ccccc1 [compound 17]	
> 100	> 100	CCCCCC[C@H]1C(=O)O[C@@H]1C(=O)NCCCC[C@H](NC(=O)OCc1ccccc1)C(=O)N[C@@H](C)C(=O)OCc1ccccc1 [compound 23]	reduction (drop) of FAS-TE activity (human FAS-TE): ~ 8 fold; reduction of proteasome ChT-L activity [4]: ~ 8 fold

More lines, now with the values behind:

Structure (SMILES)	IC50 [1] [µM]	IC50 [2] [µM]	other results
CCCCCC[C@@]1(C)C(=O)O[C@@H]1C(=O)NCCCC[C@H](NC(=O)[C@H](C)NC(=O)OCc1ccccc1)C(=O)OCc1ccccc1 [compound 26]	> 100		
CCCCCC[C@@H]1C(=O)O[C@H]1C(=O)NCCCC[C@H](NC(=O)[C@H](C)NC(=O)c1ccc(Br)cc1)C(=O)OCc1ccccc1 [compound 20]	> 100		
CCCCCCCCCCC[C@@H](C[C@@H]1OC(=O)[C@H]1CCCCCC)OC(=O)[C@H](CC(C)C)NC=O [orlistat, Tetrahydrolipstatin, reference compound]	> 100	> 100	
CCCCCC[C@H]1C(=O)O[C@@H]1C(=O)NCCCC[C@H](NC(=O)CNC(=O)OCc1ccccc1)C(=O)OCc1ccccc1 [compound 24]	> 100		
CCCCCC[C@@H]1C(=O)O[C@H]1C(=O)NCCCC[C@H](NC(=O)CNC(=O)OCc1ccccc1)C(=O)OCc1ccccc1 [compound 18]	> 100		drop in potency against FAS-TE (human FAS-TE; relative to derivative 17): ~ 3 fold
CCCCCC[C@]1(C)C(=O)O[C@H]1C(=O)NCCCC[C@H](NC(=O)[C@H](C)NC(=O)OCc1ccccc1)C(=O)OCc1ccccc1 [compound 25]	> 100		excess of inhibitor over probe 28 that resulted in ChT-L signal reduction [3]: not able to compete effectively; excess of inhibitor over probe 28 that resulted in FAS signal reduction (FAS): not able to compete effectively
CCCCCC[C@@H]1C(=O)O[C@H]1C(=O)NCCCC[C@@H]1NC(=O)N([C@@H](C)C(=O)OCc2ccccc2)C1=O [compound 22]	> 100	7.93 ± 0.21	
CCCCCC[C@@]1(C)C(=O)O[C@H]1C(=O)NCCCC[C@H](NC(=O)[C@H](C)NC(=O)OCc1ccccc1)C(=O)OCc1ccccc1 [compound 27]	> 100		
